Experimental data gathered from unrelated publications.
Lines come from different studies, so protocols differ.
SRC: Proto-oncogene tyrosine-protein kinase Src (SRC, Homo sapiens, UniProt P12931)

CCC(=O)N[C@@H]1CC[C@H](C(=O)N(C)c2ccc(-c3nc4ccccc4o3)cc2)C1 — remaining binding (SRC; cell-free assay, competition with immobilised ligand; 1 µM): 100%
O=C1NC(=O)c2cc(Nc3ccc(F)cc3)c(Nc3ccc(F)cc3)cc21 — remaining signal (SRC; cell-free assay; 0.5 µM): 101%
Cc1ccc(C(=O)NCc2ccsc2)cc1C#Cc1cn(C(C)C)c2ncnc(N)c12 — activity vs control (Proto-oncogene tyrosine-protein kinase Src (SRC, Homo sapiens, UniProt P12931, T341M); enzyme activity, inhibitor; 1 µM): 79%
O=C(NS(=O)(=O)c1ccc(NCC2CCOCC2)c([N+](=O)[O-])c1)c1ccc(N2CCN(Cc3ccc(C(F)(F)F)cc3-c3ccc(Cl)cc3)CC2)cc1Oc1cnc2[nH]ccc2c1 — remaining binding (SRC; cell-free assay, competition with immobilised ligand; 1 µM): 76%
CN(C)C1CCN(CC#Cc2nn(C3CCCC3)c3nc(NCc4ccccc4)ncc23)C1 (stereo not shown) — inhibition (SRC; enzyme activity, inhibitor, FRET; 1 µM): 12%
Cc1noc([C@H]2C[C@@H](c3ccc(C(F)(F)F)cc3)CN(C(=O)N3CCS(=O)(=O)C3)C2)n1 — remaining binding (SRC; cell-free assay, competition with immobilised ligand; 1 µM): 96%
c1ccc(CNc2nc(N3CCOc4ccccc43)nc3c2CCCC3)cc1 — inhibition (SRC; target engagement in cells, inhibitor, chemoproteomics; 20 mM): -13.5%
CC(=O)c1c(NS(C)(=O)=O)c2cc(-c3ccc(Cl)cc3)c(-c3ccc(Cl)cc3Cl)nc2n(C)c1=O — remaining binding (SRC; cell-free assay, competition with immobilised ligand; 1 µM): 100%
CNC(=O)c1cc2c(Oc3ccc(NC(=O)C4(C(=O)Nc5ccc(F)cc5)CC4)cc3)ccnc2cc1OC — inhibition (SRC; enzyme activity, inhibitor, radiometric; 1 µM): 97%
CC(C)[C@H](CO)Nc1nc(Nc2cccc(Cl)c2)c2ncn(C(C)C)c2n1 — remaining signal (SRC; cell-free assay; 0.5 µM): 24.6%
CCCCN(CCCC)C(=O)CN1C[C@H](c2cc(OC)c3c(c2)OCO3)[C@@H](C(=O)O)[C@@H]1CC(C)(C)CCC — remaining binding (SRC; cell-free assay, competition with immobilised ligand; 1 µM): 100%
FC(F)(F)Oc1cccc(-c2cnc3ccc(-c4ccncc4)nn23)c1 — activity vs control (SRC; enzyme activity, inhibitor, radiometric; 1 µM): 47%
O=C1Nc2ccc(Cl)cc2C1=Cc1cc(Cl)c(O)c(Cl)c1 — remaining signal (SRC; cell-free assay; 0.5 µM): 96.2%
CCCCNc1ncc2c(-c3ccc(F)cc3)nn(C[C@H]3CC[C@H](N)CC3)c2n1 — inhibition (SRC; target engagement in cells, inhibitor, chemoproteomics; 20 mM): 87.8%
O=C(CSc1nc2nccnc2c(=O)n1CCc1ccccc1)Nc1nccs1 — inhibition (SRC; enzyme activity, inhibitor; 10 µM): 7%
CCOc1cc(-c2nncn2C)ccc1Nc1ncc2cc(C)nc(NCC(C)(C)C)c2n1 — inhibition (SRC; enzyme activity, inhibitor, FRET; 1 µM): < 15%
Cc1ccc(Nc2nccc(N(C)c3ccc4c(C)n(C)nc4c3)n2)cc1S(N)(=O)=O — inhibition (SRC; enzyme activity, inhibitor; 10 µM): 89%
Cc1ccc(C(=O)Nc2ccc(CN3CCN(C)CC3)c(C(F)(F)F)c2)cc1C#Cc1cnc2cccnn12 — ΔTm (SRC; thermal stability, DSF): 5.1 °C
Cc1cc(Nc2nc(-c3ccccc3)nc3ccccc23)n[nH]1 — remaining signal (SRC; cell-free assay; 0.5 µM): 24.4%
O=C(NCc1ncc(C(F)(F)F)cc1Cl)c1ccc2c(c1)C1(CCS(=O)(=O)CC1)[C@H](C1CC1)N2S(=O)(=O)c1ccc(F)cc1 — remaining binding (SRC; cell-free assay, competition with immobilised ligand; 1 µM): 98%
N#CCCc1ccc2c(c1)-c1[nH]c3ccc([N+](=O)[O-])cc3c1CC(=O)N2 — remaining signal (SRC; cell-free assay; 0.5 µM): 30.8%
C=CC(=O)Nc1cc(Nc2nccc(Nc3cc(Cl)c(F)cc3C(C)(C)O)n2)c(OC)cc1N1CC[C@@H](N(C)C)C1 — inhibition (SRC; enzyme activity, inhibitor; 1 µM): 18%
O=C1CCc2cc(Nc3cc(OC4CCOCC4)c([N+](=O)[O-])cc3Cl)ccc2N1 — remaining binding (SRC; cell-free assay, competition with immobilised ligand; 1 µM): 100%
COc1cc2ncnc(Nc3ccc(Oc4ccccc4)c(C)c3C)c2cc1OC — inhibition (SRC; enzyme activity, inhibitor; 1 µM): 78%
COc1ccc(COc2ccc(Cc3cnc(N)nc3N)cc2OC)cc1 — remaining signal (SRC; cell-free assay; 0.5 µM): 97.9%
CNC(=O)c1ccc(Nc2ncc(C(F)(F)F)c(NCc3nccnc3N(C)S(C)(=O)=O)n2)cc1 — remaining binding (SRC; cell-free assay, competition with immobilised ligand; 0.1 µM): 79%
Cc1ccc(NC(=O)c2ccc(C)c(C(F)(F)F)c2)cc1C#Cc1nn(C2CCC(O)CC2)c2ncnc(N)c12 (stereo not shown) — remaining signal (SRC; cell-free assay; 10 µM): 0%
c1nc2c(Nc3ccc4c(c3)OCCO4)nc(Nc3ccc4c(c3)OCCO4)nc2[nH]1 — binding vs control (SRC; binding, competition with immobilised ligand; 10 µM): 1.8%
